Source: ChEMBL document CHEMBL1129245, “N-heteroaryl-2-phenyl-3-(benzyloxy)piperidines: a novel class of potent orally active human NK1 antagonists” (J Med Chem, 1996)

What was measured:
[1] = target: Substance-P receptor (Homo sapiens, UniProt P25103); assay: Displacement of [125 I]-Tyr8 SP from the cloned human Tachykinin receptor 1 expressed in CHO cells; assay type: cell-based
[2] = organism: Rattus norvegicus; assay: Degradation of compound in incubations at 25 uM with normal rat liver microsomes after 15 min relative to initial concentration of 1 uM; assay type: functional
Outline: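 Incubated at 25 µM with normal rat liver microsomes; P-450 at 1.45 nM/mg microsomal protein. Sampled at 15 min, 1 h, 4 h and 24 h. Remaining substrate reported relative to an initial level of 1.0, n = 1.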

[3] = organism: Oryctolagus cuniculus; assay: Displacement of [3H]diltiazem from rabbit skeletal muscle calcium channel; assay type: tissue-based; conditions: Muscle tissue

Substance-P receptor, sequence (P25103 whole entry): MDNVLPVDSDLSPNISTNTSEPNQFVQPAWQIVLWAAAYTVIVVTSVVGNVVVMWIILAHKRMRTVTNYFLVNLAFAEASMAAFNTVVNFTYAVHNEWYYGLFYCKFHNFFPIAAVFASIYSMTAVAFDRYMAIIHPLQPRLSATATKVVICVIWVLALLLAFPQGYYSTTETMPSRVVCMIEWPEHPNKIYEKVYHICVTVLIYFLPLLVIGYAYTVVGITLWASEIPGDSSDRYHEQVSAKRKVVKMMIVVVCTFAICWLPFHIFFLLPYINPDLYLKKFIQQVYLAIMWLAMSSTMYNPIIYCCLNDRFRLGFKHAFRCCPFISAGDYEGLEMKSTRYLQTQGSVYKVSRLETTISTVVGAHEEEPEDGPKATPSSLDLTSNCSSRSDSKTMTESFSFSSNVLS

IC50 [1] [nM] | Binding affinity [3] [µM] | SMILES | Relative oncentration [2] [µM]
1 | 23 | FC(F)(F)c1cc(CO[C@H]2CCCN(Cc3cocn3)[C@H]2c2ccccc2)cc(C(F)(F)F)c1 | 0.05
0.8 | 10 | FC(F)(F)c1cc(CO[C@H]2CCCN(Cc3n[nH]c(S)n3)[C@H]2c2ccccc2)cc(C(F)(F)F)c1 | 
0.53 | 2.06 | FC(F)(F)c1cc(CO[C@H]2CCCN(Cc3ncc[nH]3)[C@H]2c2ccccc2)cc(C(F)(F)F)c1 | 
